Measurements: ChEMBL document CHEMBL4393701, “Appendix A. dithioloquinolinethiones as new potential multitargeted antibacterial and antifungal agents: Synthesis, biological evaluation and molecular docking studies” (2019)
Converted amounts (≈) assume the structure as drawn.

How the values were obtained:
Bacillus cereus [1] = assay: Antibacterial activity against Bacillus cereus clinical isolate after 24 hrs by iodonitrotetrazolium chloride dye based microdilution assay; format: functional
In short: (§1)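 Fresh overnight cultures adjusted spectrophotometrically to 1×10^5 CFU/mL, giving 1.0×10^4 CFU per well in tryptic soy broth. Compounds were dissolved in 5% DMSO and tested at 0.001-1.0 mg/ml by serial dilution; 5% DMSO was the negative control. After 24 h at 37 °C, 0.2 mg/mL INT solution was added for 30 min at 37 °C and OD read at 655 nm. MIC is the lowest concentration giving significant growth inhibition versus the positive control. Duplicates, repeated three times.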

Bacillus cereus [2] = assay: Bactericidal activity against Bacillus cereus clinical isolate incubated for 24 hrs followed by re-plating on tryptic soy broth; format: functional
In short: (§2)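 Bacteria were grown in tryptic soy broth, 1.0×10^4 CFU per well, with compounds in 5% DMSO at 0.001-1.0 mg/ml for 24 h at 37 °C. Then 10 µL was subcultured into fresh TSB. MBC is the lowest concentration showing no growth after subculture, taken as 99.5% kill of the original inoculum. Duplicates, repeated three times.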

Micrococcus flavus [3] = assay: Antibacterial activity against Micrococcus flavus ATCC 10240 after 24 hrs by iodonitrotetrazolium chloride dye based microdilution method; format: functional; details: ATCC 10240, 24 h; in short: as §1
Micrococcus flavus [4] = assay: Bactericidal activity against Micrococcus flavus ATCC 10240 incubated for 24 hrs followed by re-plating on tryptic soy broth; format: functional; details: ATCC 10240, 24 h; in short: as §2
Staphylococcus aureus [5] = assay: Antibacterial activity against Staphylococcus aureus ATCC 6538 after 24 hrs by iodonitrotetrazolium chloride dye based microdilution method; format: functional; details: ATCC 6538, 24 h; in short: as §1
Staphylococcus aureus [6] = assay: Bactericidal activity against Staphylococcus aureus ATCC 6538 incubated for 24 hrs followed by re-plating on tryptic soy broth; format: functional; details: ATCC 6538, 24 h; in short: as §2
Listeria monocytogenes [7] = assay: Antibacterial activity against Listeria monocytogenes NCTC 7973 after 24 hrs by iodonitrotetrazolium chloride dye based microdilution method; format: functional; details: NCTC 7973, 24 h; in short: as §1
Listeria monocytogenes [8] = assay: Bactericidal activity against Listeria monocytogenes NCTC 7973 incubated for 24 hrs followed by re-plating on tryptic soy broth; format: functional; details: NCTC 7973, 24 h; in short: as §2
Enterobacter cloacae [9] = assay: Antibacterial activity against Enterobacter cloacae clinical isolate after 24 hrs by iodonitrotetrazolium chloride dye based microdilution method; format: functional; in short: as §1
Enterobacter cloacae [10] = assay: Bactericidal activity against Enterobacter cloacae incubated for 24 hrs followed by re-plating on tryptic soy broth; format: functional; in short: as §2
Pseudomonas aeruginosa [11] = assay: Antibacterial activity against Pseudomonas aeruginosa ATCC 27853 after 24 hrs by iodonitrotetrazolium chloride dye based microdilution method; format: functional; details: ATCC 27853, 24 h; in short: as §1
Pseudomonas aeruginosa [12] = assay: Bactericidal activity against Pseudomonas aeruginosa ATCC 27853 incubated for 24 hrs followed by re-plating on tryptic soy broth; format: functional; details: ATCC 27853, 24 h; in short: as §2
Salmonella typhimurium [13] = assay: Antibacterial activity against Salmonella typhimurium ATCC 13311 after 24 hrs by iodonitrotetrazolium chloride dye based microdilution method; format: functional, Salmonella enterica subsp. enterica serovar Typhimurium; details: Salmonella enterica, ATCC 13311, 24 h; in short: as §1
Salmonella typhimurium [14] = assay: Bactericidal activity against Salmonella typhimurium ATCC 13311 incubated for 24 hrs followed by re-plating on tryptic soy broth; format: functional, Salmonella enterica subsp. enterica serovar Typhimurium; details: Salmonella enterica, ATCC 13311, 24 h; in short: as §2
Escherichia coli [15] = assay: Antibacterial activity against Escherichia coli ATCC 35210 after 24 hrs by iodonitrotetrazolium chloride dye based microdilution method; format: functional; details: ATCC 35210, 24 h; in short: as §1
Escherichia coli [16] = assay: Bactericidal activity against Escherichia coli ATCC 35210 incubated for 24 hrs followed by re-plating on tryptic soy broth; format: functional; details: ATCC 35210, 24 h; in short: as §2
Aspergillus fumigatus [17] = assay: Antifungal activity against Aspergillus fumigatus ATCC 1022 after 72 hrs by microdilution technique; format: functional; details: ATCC 1022, 72 h
In short: (§3)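 Spores were washed off malt agar with 0.85% saline containing 0.1% Tween 80 and adjusted to about 1.0×10^5 per well. Compounds in 5% DMSO were serially diluted (0.001-1.0 mg/ml) in malt broth with inoculum. Plates were shaken at 160 rpm for 72 h at 28 °C. MIC is the lowest concentration without visible growth under a binocular microscope. Three independent experiments in duplicate.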

Aspergillus fumigatus [18] = assay: Fungicidal activity against Aspergillus fumigatus ATCC 1022 incubated for 72 hrs followed by sub-culturing on broth malt medium and measured after 72 hrs; format: functional; details: ATCC 1022, 72 h
In short: (§4)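 After 72 h exposure in malt broth, 2 µL from test wells was subcultured into wells holding 100 µL broth and incubated a further 72 h at 28 °C. MFC is the lowest concentration with no visible growth, taken as 99.5% kill of the original inoculum. Three independent experiments in duplicate.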

Aspergillus versicolor [19] = assay: Antifungal activity against Aspergillus versicolor ATCC 11730 after 72 hrs by microdilution method; format: functional; details: ATCC 11730, 72 h; in short: as §3
Aspergillus versicolor [20] = assay: Fungicidal activity against Aspergillus versicolor ATCC 11730 incubated for 72 hrs followed by sub-culturing on broth malt medium and measured after 72 hrs; format: functional; details: ATCC 11730, 72 h; in short: as §4
Aspergillus ochraceus [21] = assay: Antifungal activity against Aspergillus ochraceus ATCC 12066 after 72 hrs by microdilution technique; format: functional; details: ATCC 12066, 72 h; in short: as §3
Aspergillus ochraceus [22] = assay: Fungicidal activity against Aspergillus ochraceus ATCC 12066 incubated for 72 hrs followed by sub-culturing on broth malt medium and measured after 72 hrs; format: functional; details: ATCC 12066, 72 h; in short: as §4
Aspergillus niger [23] = assay: Antifungal activity against Aspergillus niger ATCC 6275 after 72 hrs by microdilution technique; format: functional; details: ATCC 6275, 72 h; in short: as §3
Aspergillus niger [24] = assay: Fungicidal activity against Aspergillus niger ATCC 6275 incubated for 72 hrs followed by sub-culturing on broth malt medium and measured after 72 hrs; format: functional; details: ATCC 6275, 72 h; in short: as §4
Trichoderma viride [25] = assay: Antifungal activity against Trichoderma viride IAM 5061 after 72 hrs by microdilution technique; format: functional; details: IAM 5061, 72 h; in short: as §3
Trichoderma viride [26] = assay: Fungicidal activity against Trichoderma viride IAM 5061 incubated for 72 hrs followed by sub-culturing on broth malt medium and measured after 72 hrs; format: functional; details: IAM 5061, 72 h; in short: as §4
Penicillium ochrochloron [27] = assay: Antifungal activity against Penicillium ochrochloron ATCC 9112 after 72 hrs by microdilution technique; format: functional; details: ATCC 9112, 72 h; in short: as §3
Penicillium ochrochloron [28] = assay: Fungicidal activity against Penicillium ochrochloron ATCC 9112 incubated for 72 hrs followed by sub-culturing on broth malt medium and measured after 72 hrs; format: functional; details: ATCC 9112, 72 h; in short: as §4
[29] = Antifungal activity against Penicillium funiculosum ATCC 36839 after 72 hrs by microdilution technique; format: functional; details: Talaromyces pinophilus, ATCC 36839, 72 h; in short: as §3
[30] = Fungicidal activity against Penicillium funiculosum ATCC 36839 incubated for 72 hrs followed by sub-culturing on broth malt medium and measured after 72 hrs; format: functional; details: Talaromyces pinophilus, ATCC 36839, 72 h; in short: as §4
Penicillium cyclopium [31] = assay: Antifungal activity against Penicillium verrucosum var. cyclopium food isolate after 72 hrs by microdilution technique; format: functional; in short: as §3
Penicillium cyclopium [32] = assay: Fungicidal activity against Penicillium verrucosum var. cyclopium food isolate incubated for 72 hrs followed by sub-culturing on broth malt medium and measured after 72 hrs; format: functional; in short: as §4

MIC (Bacillus cereus [1])	MIC (Micrococcus flavus [3])	MIC (Staphylococcus aureus [5])	MIC (Listeria monocytogenes [7])	MIC (Enterobacter cloacae [9])	MIC (Pseudomonas aeruginosa [11])	MIC (Salmonella typhimurium [13])	MIC (Escherichia coli [15])	MIC (Aspergillus fumigatus [17])	MIC (Aspergillus versicolor [19])	Compound	MBC (Bacillus cereus [2])	MBC (Micrococcus flavus [4])	MBC (Staphylococcus aureus [6])	MBC (Listeria monocytogenes [8])	MBC (Enterobacter cloacae [10])	MBC (Pseudomonas aeruginosa [12])	MBC (Salmonella typhimurium [14])	MBC (Escherichia coli [16])	MFC (Aspergillus fumigatus [18])	MFC (Aspergillus versicolor [20])	also measured
29.5 µM (≈ 9.13 µg/mL)	29.5 µM (≈ 9.13 µg/mL)	29.5 µM (≈ 9.13 µg/mL)	29.5 µM (≈ 9.13 µg/mL)	29.5 µM (≈ 9.13 µg/mL)	29.5 µM (≈ 9.13 µg/mL)	29.5 µM (≈ 9.13 µg/mL)	29.5 µM (≈ 9.13 µg/mL)	5.9 ×10⁻² mM	5.9 ×10⁻² mM	CCOc1ccc2c(c1)-c1c(ssc1=S)C(C)(C)N2	59 µM (≈ 18.3 µg/mL)	59 µM (≈ 18.3 µg/mL)	59 µM (≈ 18.3 µg/mL)	59 µM (≈ 18.3 µg/mL)	59 µM (≈ 18.3 µg/mL)	59 µM (≈ 18.3 µg/mL)	59 µM (≈ 18.3 µg/mL)	59 µM (≈ 18.3 µg/mL)	11.8 ×10⁻² mM	11.8 ×10⁻² mM	MIC (Aspergillus ochraceus [21]): 11.8 ×10⁻² mM; MFC (Aspergillus ochraceus [22]): 23.6 ×10⁻² mM; MIC (Aspergillus niger [23]): 4.32 ×10⁻² mM; MFC (Aspergillus niger [24]): 11.8 ×10⁻² mM; MIC (Trichoderma viride [25]): 1.18 ×10⁻² mM; MFC (Trichoderma viride [26]): 2.95 ×10⁻² mM; MIC (Penicillium ochrochloron [27]): 0.79 ×10⁻² mM; MFC (Penicillium ochrochloron [28]): 1.57 ×10⁻² mM; MIC [29]: 11.8 ×10⁻² mM; MFC [30]: 23.6 ×10⁻² mM; MIC (Penicillium cyclopium [31]): 8.85 ×10⁻² mM; MFC (Penicillium cyclopium [32]): 23.6 ×10⁻² mM
44.1 µM (≈ 15 µg/mL)	132 µM (≈ 44.9 µg/mL)	88.1 µM (≈ 30 µg/mL)	176 µM (≈ 59.9 µg/mL)	88.1 µM (≈ 30 µg/mL)	88.1 µM (≈ 30 µg/mL)	176 µM (≈ 60 µg/mL)	132 µM (≈ 45 µg/mL)	17.6 ×10⁻² mM	4.41 ×10⁻² mM	COc1cc2c(c([N+](=O)[O-])c1)NC(C)(C)c1ssc(=S)c1-2	88.1 µM (≈ 30 µg/mL)	176 µM (≈ 59.9 µg/mL)	176 µM (≈ 59.9 µg/mL)	352 µM (≈ 120 µg/mL)	176 µM (≈ 59.9 µg/mL)	176 µM (≈ 60 µg/mL)	352 µM (≈ 120 µg/mL)	176 µM (≈ 59.9 µg/mL)	35.2 ×10⁻² mM	8.81 ×10⁻² mM	MIC (Aspergillus ochraceus [21]): 2.35 ×10⁻² mM; MFC (Aspergillus ochraceus [22]): 4.41 ×10⁻² mM; MIC (Aspergillus niger [23]): 4.41 ×10⁻² mM; MFC (Aspergillus niger [24]): 8.81 ×10⁻² mM; MIC (Trichoderma viride [25]): 3.23 ×10⁻² mM; MFC (Trichoderma viride [26]): 4.41 ×10⁻² mM; MIC (Penicillium ochrochloron [27]): 4.41 ×10⁻² mM; MFC (Penicillium ochrochloron [28]): 8.81 ×10⁻² mM; MIC [29]: 4.41 ×10⁻² mM; MFC [30]: 8.81 ×10⁻² mM; MIC (Penicillium cyclopium [31]): 6.46 ×10⁻² mM; MFC (Penicillium cyclopium [32]): 17.6 ×10⁻² mM
248 µM (≈ 86.7 µg/mL)	248 µM (≈ 86.7 µg/mL)	248 µM (≈ 86.7 µg/mL)	372 µM (≈ 130 µg/mL)	744 µM (≈ 260 µg/mL)	372 µM (≈ 130 µg/mL)	248 µM (≈ 86.7 µg/mL)	744 µM (≈ 260 µg/mL)			CC1(C)S[C@@H]2[C@H](NC(=O)[C@H](N)c3ccccc3)C(=O)N2[C@H]1C(=O)O [AMPICILLIN]	372 µM (≈ 130 µg/mL)	372 µM (≈ 130 µg/mL)	372 µM (≈ 130 µg/mL)	744 µM (≈ 260 µg/mL)	1240 µM (≈ 433 µg/mL)	492 µM (≈ 172 µg/mL)	380 µM (≈ 133 µg/mL)	1240 µM (≈ 433 µg/mL)			
